Each block holds one compound with its values, some of them ahead of it. The source made the active and inactive calls. No cut-off for these calls is given here.
What was measured:
MCF7 = assay: Antiproliferative activity against FAP-alpha deficient human MCF7 cells incubated for 48 hrs by MTT assay; type: functional, cell-based; conditions: MCF7, 48 h
Summary of the method: (§1)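 Cells grown in DMEM with 10% FBS and 1% penicillin-streptomycin at 37 °C, 5% CO2; 10% heat-inactivated FBS used during cytotoxicity testing to exclude serum FAP activity. Viability read by MTT; IC50 as mean ± SEM of at least three independent experiments. Transfected lines were made from MDA-MB-231 with human FAPα plasmid or empty pCMV6-Entry vector and checked by Western blot at 48 h.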

MDA-MB-435 = assay: Antiproliferative activity against wild type human MDA-MB-435 cells expressing FAP-alpha incubated for 48 hrs by MTT assay; type: functional, cell-based; conditions: MDA-MB-435, 48 h; summary of the method: as §1
Mus musculus [1] = assay: Cardiotoxicity in BALB/C nude mouse xenografted with human MDA-MB-231 cells assessed as increase in interventricular septal diastole dimension at 4 umol/kg, iv administered starting on day 5 measured after day 22 by echocardiography; type: toxicity, organism-based; conditions: in vivo
Summary of the method: (§2)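 MDA-MB-231 xenograft mice dosed iv daily in 5% HS15 from day 5, 22 days of treatment. Transthoracic echocardiography with a 21 MHz transducer under 1.5% isoflurane, supine position. M-mode images from parasternal short-axis view at papillary muscle level, used to derive LVIDd, LVIDs, IVSd and IVSs. n = 6, mean ± SEM, one-way ANOVA with Tukey's test.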

[2] = Cytotoxicity in BMSC (unknown origin) assessed as cell viability at 1000 nmol/L after 72 hrs by MTT assay; type: cell-based; conditions: unidentified, 1 µM
[3] = Acute toxicity in iv dosed Kunming mouse measured less than 4 hrs post dose; type: organism-based; conditions: in vivo
Summary of the method: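 Kunming mice (22.0−28.0 g), half male and half female, 10 groups of n = 10. Single iv dose on day 1 across five levels per compound (prodrug 29.98–50.00 μmol/kg; arenobufagin 4.50–8.00 μmol/kg). Watched continuously for 8 h for abnormal behaviour and deaths, then intermittently for 2 weeks, and sacrificed day 14. LD50 by Bliss method.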

MDA-MB-231 [4] = assay: Antitumor activity against human MDA-MB-231 cells xenografted in BALB/C nude mouse at 4 umol/kg, iv administered starting on day 5 measured after day 22 by Ki67 staining-based assay relative to control; type: functional
Summary of the method: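 Female BALB/C nude mice, MDA-MB-231 cells (1 × 10^7) injected subcutaneously in Matrigel–PBS 1:1. Daily iv dosing in 5% HS15 vehicle from day 5. Tumours fixed and paraffin-embedded, 5 μm sections, anti-Ki67 IHC, read blind by a pathologist. Proliferative index by image analysis, n = 6. Compared with 5% HS15 control by one-way ANOVA and Tukey's test.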

MDA-MB-231 [5] = assay: Antitumor activity against human MDA-MB-231 cells xenografted in BALB/C nude mouse assessed as tumor regression at 4 umol/kg, iv administered starting on day 5 measured after day 22 by Ki67 staining-based assay; type: functional, organism-based
Mus musculus [6] = assay: Cardiotoxicity in BALB/C nude mouse xenografted with human MDA-MB-231 cells assessed as increase in LDH level at 4 umol/kg, iv administered starting on day 5 measured after day 22; type: toxicity, organism-based; conditions: in vivo
Summary of the method: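 Xenograft-bearing mice dosed iv daily in 5% HS15. Blood taken by cardiac puncture before sacrifice and spun at 3000 rpm for 20 min at 4 °C to give serum. D-LDH activity measured by colorimetric kit. n = 6, one-way ANOVA with Tukey's test against HS15 control.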

Mus musculus [7] = assay: Cardiotoxicity in BALB/C nude mouse xenografted with human MDA-MB-231 cells assessed as cytoplasmic vacuolization at 4 umol/kg, iv administered starting on day 5 measured after day 22 by hematoxylin-eosin staining-based assay; type: toxicity, organism-based; conditions: in vivo
Summary of the method: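 Xenograft mice (MDA-MB-231, female BALB/C nude) dosed iv daily in 5% HS15 from day 5. Heart fixed 24 h, paraffin-embedded, cut into 5 μm sections and stained with H&E. Vacuolization scored by a pathologist blind to treatment.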

Mus musculus [8] = assay: Cardiotoxicity in BALB/C nude mouse xenografted with human MDA-MB-231 cells assessed as decrease in left ventricular internal systole dimension at 4 umol/kg, iv administered starting on day 5 measured after day 22 by echocardiography; type: toxicity, organism-based; conditions: in vivo; summary of the method: as §2
Mus musculus [9] = assay: Cardiotoxicity in BALB/C nude mouse xenografted with human MDA-MB-231 cells assessed as increase in interventricular septal systole dimension at 4 umol/kg, iv administered starting on day 5 measured after day 22 by echocardiography; type: toxicity, organism-based; conditions: in vivo; summary of the method: as §2
MDA-MB-231 [10] = assay: Antiproliferative activity against human MDA-MB-231 cells assessed as decrease in cell viability at 62.5 to 500 nmol/L after 72 hrs by MTT assay; type: functional, cell-based
MDA-MB-231 [11] = assay: Antiproliferative activity against FAP-alpha deficient human MDA-MB-231 cells incubated for 48 hrs by MTT assay; type: functional, cell-based; conditions: MDA-MB-231, 48 h; summary of the method: as §1
Mus musculus [12] = assay: Cardiotoxicity in BALB/C nude mouse xenografted with human MDA-MB-231 cells assessed as decrease in left ventricular internal diastole dimension at 4 umol/kg, iv administered starting on day 5 measured after day 22 by echocardiography; type: toxicity, organism-based; conditions: in vivo; summary of the method: as §2
Mus musculus [13] = assay: Acute toxicity in Kunming mouse assessed as mortality at 4 umol/kg, iv after 8 hrs post dose; type: organism-based; conditions: in vivo
Prolyl endopeptidase FAP [14] = target: T1, Prolyl endopeptidase FAP (Homo sapiens, UniProt Q12884); assay: (§3) Prodrug activation assessed as recombinant human FAP-alpha mediated (S)-((3S,5R,8R,9S,10S,11S,13R,14S,17R)-11,14-dihydroxy-10,13-dimethyl-12-oxo-17-(2-oxo-2H-pyran-5-yl)hexadecahydro-1H-cyclopenta[a]phenanthren-3-yl) 2-amino-4-methylpentanoate formation by measuring intrinsic clearance after 90 mins by UPLC-MS/MS analysis; conditions: 1.5 h
T1 sequence (Q12884 whole entry): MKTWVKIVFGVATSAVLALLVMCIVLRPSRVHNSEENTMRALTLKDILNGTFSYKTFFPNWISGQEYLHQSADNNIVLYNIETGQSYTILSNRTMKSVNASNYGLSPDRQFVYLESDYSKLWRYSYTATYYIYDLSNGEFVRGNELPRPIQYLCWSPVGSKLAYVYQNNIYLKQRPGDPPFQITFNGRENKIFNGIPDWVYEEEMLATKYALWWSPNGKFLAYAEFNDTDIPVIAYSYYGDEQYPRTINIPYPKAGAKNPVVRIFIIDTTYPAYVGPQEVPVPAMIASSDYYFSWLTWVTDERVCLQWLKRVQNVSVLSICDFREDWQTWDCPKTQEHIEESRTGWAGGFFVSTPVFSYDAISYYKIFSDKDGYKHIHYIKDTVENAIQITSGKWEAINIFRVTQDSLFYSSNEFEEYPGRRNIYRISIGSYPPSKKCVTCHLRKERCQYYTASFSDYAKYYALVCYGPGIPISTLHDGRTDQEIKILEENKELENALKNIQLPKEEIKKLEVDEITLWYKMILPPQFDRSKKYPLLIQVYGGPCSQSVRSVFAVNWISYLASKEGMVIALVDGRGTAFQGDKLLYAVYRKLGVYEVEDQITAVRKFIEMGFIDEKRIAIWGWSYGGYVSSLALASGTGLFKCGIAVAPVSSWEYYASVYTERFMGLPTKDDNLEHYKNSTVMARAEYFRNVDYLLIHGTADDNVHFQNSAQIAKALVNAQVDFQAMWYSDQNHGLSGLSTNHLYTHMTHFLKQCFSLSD
Summary of the method: (§4)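 Prodrug at 0.625–40 μmol/L incubated with rhFAPα at 0.45 μg/mL and internal standard in 0.2 mL PBS, pH 7.4, at 37 °C for 90 min. Quenched with MeCN and spun at 18 000g for 15 min; product measured by UPLC-MS/MS. S50 and Vmax fitted with an allosteric sigmoidal model; CLint = Vmax/S50. Three independent experiments.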

Prolyl endopeptidase FAP [15] = target: T1, Prolyl endopeptidase FAP; assay: Prodrug activation assessed as Vmax for recombinant human FAP-alpha mediated (S)-((3S,5R,8R,9S,10S,11S,13R,14S,17R)-11,14-dihydroxy-10,13-dimethyl-12-oxo-17-(2-oxo-2H-pyran-5-yl)hexadecahydro-1H-cyclopenta[a]phenanthren-3-yl) 2-amino-4-methylpentanoate formation after 90 mins by UPLC-MS/MS analysis; conditions: 1.5 h; summary of the method: as §4
Prolyl endopeptidase FAP [16] = target: T1, Prolyl endopeptidase FAP; assay: as §3, with “concentration of test compound gives half-maximal activity” for “intrinsic clearance”; conditions: 1.5 h; summary of the method: as §4
Prolyl endopeptidase FAP [17] = target: T1, Prolyl endopeptidase FAP; assay: Prodrug activation assessed as recombinant human FAP-alpha mediated (3S,5R,8R,9S,10S,11S,13R,14S,17R)-11,14-dihydroxy-10,13-dimethyl-12-oxo-17-(2-oxo-2H-pyran-5-yl)hexadecahydro-1H-cyclopenta[a]phenanthren-3-yl 4-aminobenzoate formation at 40 umol/L after 6 hrs by UPLC-MS/MS analysis; conditions: 40 µM
Summary of the method: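 Prodrug at 40 μmol/L incubated with rhFAPα at 0.45 μg/mL in 0.2 mL buffer at 37 °C for 6 h, with bufalin at 2 μmol/L as internal standard. Stopped with acetonitrile and spun at 18 000g for 15 min. Released active form measured by UPLC-MS/MS via peak-area ratio against a standard curve of 0.625–40 μmol/L.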

SMILES: C[C@]12CC[C@H](O)C[C@H]1CC[C@@H]1[C@@H]2[C@H](O)C(=O)[C@]2(C)[C@@H](c3ccc(=O)oc3)CC[C@]12O
IC50 (MCF7): 8.88 nM | IC50 (MDA-MB-435): 22.4 nM | Activity (Mus musculus [1]): Toxic | Activity [2]: Non-Toxic | LD50 at 4 h [3]: 6.82 µmol/kg | Activity (MDA-MB-231 [4]): 45 - 50% | Activity (MDA-MB-231 [5]): Active | Activity (Mus musculus [6]): Toxic | Activity (Mus musculus [7]): Toxic | Activity (Mus musculus [8]): Toxic | Activity (Mus musculus [9]): Toxic | Activity (MDA-MB-231 [10]): Active | IC50 (MDA-MB-231 [11]): 15.7 nM | Activity (Mus musculus [12]): Toxic | Activity (Mus musculus [13]): Non-Toxic

CL (Prolyl endopeptidase FAP [14]): 3520 µL/min/mg | Vmax (Prolyl endopeptidase FAP [15]): 0.042 µmol/min/mg | S50 (Prolyl endopeptidase FAP [16]): 11.92 µmol/L
SMILES: CC(C)C[C@H](NC(=O)[C@@H]1CCCN1C(=O)CNC(=O)OCc1ccccc1)C(=O)O[C@H]1CC[C@@]2(C)[C@H](CC[C@@H]3[C@@H]2[C@H](O)C(=O)[C@]2(C)[C@@H](c4ccc(=O)oc4)CC[C@]32O)C1

Drug metabolism (Prolyl endopeptidase FAP [17]): Metabolite_Notdetected
SMILES: C[C@]12CC[C@H](OC(=O)c3ccc(NC(=O)[C@@H]4CCCN4C(=O)CNC(=O)OCc4ccccc4)cc3)C[C@H]1CC[C@@H]1[C@@H]2[C@H](O)C(=O)[C@]2(C)[C@@H](c3ccc(=O)oc3)CC[C@]12O

Reference: ChEMBL document CHEMBL4038302, “Fibroblast Activation Protein α Activated Tripeptide Bufadienolide Antitumor Prodrug with Reduced Cardiotoxicity” (J Med Chem, 2017)
